Assay results published in ChEMBL document CHEMBL2057098, “Novel 1,2,4-triazolo[1,5-a]pyridines and their fused ring systems attenuate oxidative stress and prolong lifespan of Caenorhabiditis elegans” (2012).
Calls of active or inactive are those of the source. No cut-off for these calls is given here.

How the values were obtained:
Caenorhabditis elegans [1] = assay: Antioxidant activity against parquat-induced oxidative stress in wild type Caenorhabditis elegans Bristol N2 assessed as increase in survival time at 500 nM (reference value: 17.64 +/- 0.19 days); assay type: functional
Caenorhabditis elegans [2] = assay: Antioxidant activity against parquat-induced oxidative stress in wild type Caenorhabditis elegans Bristol N2 assessed as increase in survival time at 500 nM to 1 uM; assay type: functional, organism-based
Method in brief: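 Age-synchronised 7-day-old adult N2 worms were placed overnight on agar plates with 40 μM FUDR and paraquat, with or without compound (50 nM, 500 nM, 1 μM), at 20 °C. Viability was scored over 20 h, with 30 worms per trial in three independent experiments. Survival was plotted as Kaplan–Meier curves.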

Caenorhabditis elegans [3] = assay: Antioxidant activity against lipid peroxidation in wild type Caenorhabditis elegans Bristol N2 assessed as decrease of malondialdehyde level; assay type: functional, organism-based
Method in brief: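 N2 worms were kept 7 days on plates with 40 μM FUDR, with or without compound. They were washed by sucrose flotation, homogenised in Tris-HCl pH 7.9 buffer with protease inhibitors, and centrifuged. The lysate was treated with 8.1% SDS for 10 min at room temperature, then boiled 60 min with 20% acetic acid and 0.6% thiobarbituric acid, with 0.01% BHT present. A butanol:pyridine (15:1) extract was read at 532 nm against a tetramethoxypropane standard. MDA was expressed as nmol/g protein.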

Caenorhabditis elegans [4] = assay: Antioxidant activity against heat-induced oxidative stress in wild type Caenorhabditis elegans Bristol N2 assessed as increase in survival time at 50 nM […] relative to control; assay type: functional
Caenorhabditis elegans [5] = assay: Antioxidant activity against heat-induced oxidative stress in wild type Caenorhabditis elegans Bristol N2 assessed as increase in survival time measured for 16 hrs at 37 degC relative to control; assay type: functional, organism-based
Caenorhabditis elegans [6] = assay: Antioxidant activity against parquat-induced oxidative stress in wild type Caenorhabditis elegans Bristol N2 assessed as increase in survival time; assay type: functional, organism-based
Method in brief: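 Seven-day-old synchronised N2 adults, 30 worms per trial at 20 °C. Worms were placed overnight on agar containing paraquat and 40 μM FUDR, with or without test compound. Viability was scored over a 20 h period. Three independent experiments.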

Caenorhabditis elegans [7] = assay: Antioxidant activity in wild type Caenorhabditis elegans Bristol N2 assessed as decrease in oxidative stress-induced carboxymethyllysine formation by ELISA; assay type: functional, organism-based
Method in brief: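 Protein extracts came from N2 worms treated for 7 days with or without compound, with 40 μM FUDR; protein was quantified. CML was measured by competitive ELISA on streptavidin-coated plates using biotinylated glucose-glycated BSA and an HRP-labelled mouse monoclonal anti-CML antibody.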

Caenorhabditis elegans [8] = assay: Antioxidant activity against heat-induced oxidative stress in wild type Caenorhabditis elegans Bristol N2 assessed as increase in survival time at 500 nM […] relative to control; assay type: functional
Caenorhabditis elegans [9] = assay: Antioxidant activity against parquat-induced oxidative stress in wild type Caenorhabditis elegans Bristol N2 assessed as increase in survival time at 1 uM (reference value: 17.64 +/- 0.19 days); assay type: functional
Caenorhabditis elegans [10] = assay: Antioxidant activity against heat-induced oxidative stress in wild type Caenorhabditis elegans Bristol N2 assessed as increase in survival time at 1 uM […] relative to control; assay type: functional
Caenorhabditis elegans [11] = assay: Antioxidant activity against parquat-induced oxidative stress in wild type Caenorhabditis elegans Bristol N2 assessed as increase in survival time at 50 nM (reference value: 17.64 +/- 0.19 days); assay type: functional

For `CCSc1nn2c(=O)c(/C=N/O)c(Cl)c(C#N)c2n1-c1ccccc1`, the Activity (Caenorhabditis elegans [1]) was “inactive” and the Activity (Caenorhabditis elegans [2]) was “inactive”.

In the case of `CCSc1nn2c(=O)c(C#N)c(N)c(C#N)c2n1-c1ccccc1`, the Time (Caenorhabditis elegans [1]) is reported as 19.76 days, the Activity (Caenorhabditis elegans [3]) is reported as “Dose-dependent effect” and the “fold change (FC)” value (Caenorhabditis elegans [4]) is reported as 1.8. The Activity (Caenorhabditis elegans [5]) was “Dose-dependent effect”, the Activity (Caenorhabditis elegans [6]) was “Dose-dependent effect” and the Activity (Caenorhabditis elegans [7]) was “Dose-dependent effect”. The “fold change (FC)” value (Caenorhabditis elegans [8]) was 2, the Time (Caenorhabditis elegans [9]) was 21 days and the “fold change (FC)” value (Caenorhabditis elegans [10]) was 2.5. It also gave a Time (Caenorhabditis elegans [11]) of 18 days.

`CCOC(=O)c1cc2c(=O)n3nc(SCC)n(-c4ccccc4)c3c(C#N)c2[nH]1` was tested, and the Activity (Caenorhabditis elegans [1]) was “inactive” and the Activity (Caenorhabditis elegans [2]) was “inactive”.

`CCSc1nn2c(=O)c(/C=N/O)c(NCC(C)C)c(C#N)c2n1-c1ccccc1` was tested, and the Activity (Caenorhabditis elegans [1]) was “inactive” and the Activity (Caenorhabditis elegans [2]) was “inactive”.
